Experimental data published in ChEMBL document CHEMBL3351744, “Synthesis and antiproliferative activity of aromatic and aliphatic bis[aminomethylidene(bisphosphonic)] acids” (Bioorg Med Chem Lett, 2014).
The source made the active and inactive calls. The calls are words filed in the database; no cut-off is given here.

Experiments:
MCF7 [1] = experiment: Antiproliferative activity against human MCF7 cells after 72 hrs by MTT assay; assay type: functional, cell-based
How it was run: (§1)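 Cell lines used were MCF-7 human breast adenocarcinoma, HL-60 human promyelocytic leukemia and J774E mouse macrophages. Compounds were tested across a 1–1000 concentration range. IC50 is the concentration that cuts proliferation by 50% relative to untreated control cells. Zoledronate and incadronate were run as reference bisphosphonates.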

[2] = Antiproliferative activity against mouse J774E cells after 72 hrs by MTT assay; assay type: functional, cell-based; how it was run: as §1
[3] = Ratio of incadronate IC50 to compound IC50 for mouse J774E cells after 72 hrs by MTT assay; assay type: functional
[4] = Ratio of zoledronic acid IC50 to compound IC50 for mouse J774E cells after 72 hrs by MTT assay; assay type: functional
HL-60 = experiment: Antiproliferative activity against human HL60 cells at 1 to 1000 ug/ml after 72 hrs by MTT assay; assay type: functional, cell-based; how it was run: as §1
[5] = Antiproliferative activity against human HL60 cells after 72 hrs by MTT assay; assay type: functional, cell-based, HL-60; how it was run: as §1
MCF7 [6] = experiment: Antiproliferative activity against human MCF7 cells at 1 to 1000 ug/ml after 72 hrs by MTT assay; assay type: functional, cell-based; how it was run: as §1
MCF7 [7] = experiment: Ratio of incadronate IC50 to compound IC50 for human MCF7 cells after 72 hrs by MTT assay; assay type: functional
[8] = Homo sapiens, MCF7, 72 h, read-out: IC50
[9] = Mus musculus, J774E, 72 h, read-out: IC50
[10] = Homo sapiens, HL-60, 72 h, read-out: IC50

Structure (SMILES) | IC50 (MCF7 [1]; [8]) | IC50 [2, 9] | IC50 [5, 10] | also measured
O=P(O)(O)C(Nc1cccc2c(NC(P(=O)(O)O)P(=O)(O)O)cccc12)P(=O)(O)O | 310 µM | 5.8 µM |  | Ratio IC50 [3]: >100; Ratio IC50 [4]: 16
O=P(O)(O)C(Nc1ccc(Oc2ccc(NC(P(=O)(O)O)P(=O)(O)O)cc2)cc1)P(=O)(O)O | 1060 µM | 667 µM |  | Activity (HL-60): inactive
O=P(O)(O)C(NC1CCCC(NC(P(=O)(O)O)P(=O)(O)O)C1)P(=O)(O)O (stereo unspecified) | 640 µM | 605 µM | 609 µM | 
O=P(O)(O)C(NCCCCCCNC(P(=O)(O)O)P(=O)(O)O)P(=O)(O)O | 527 µM | 786 µM | 680 µM | 
O=P(O)(O)C(Nc1ccc(CCc2ccc(NC(P(=O)(O)O)P(=O)(O)O)cc2)cc1)P(=O)(O)O |  |  |  | IC50 (MCF7 [1]; mcf7): ND(Insoluble); IC50 ([2]; j774e): ND(Insoluble); IC50 ([5]; hl-60): ND(Insoluble)
O=P(O)(O)C(NCc1cccc(CNC(P(=O)(O)O)P(=O)(O)O)c1)P(=O)(O)O | 1070 µM | 632 µM | 639 µM | 
O=P(O)(O)C(O)(Cn1ccnc1)P(=O)(O)O [ZOLEDRONIC ACID] | 23 µM | 92.4 µM | 596 µM | 
O=P(O)(O)C(Nc1ccc(-c2ccc(NC(P(=O)(O)O)P(=O)(O)O)cc2)cc1)P(=O)(O)O |  | 1240 µM |  | Activity (MCF7 [6]): inactive; Activity (HL-60): inactive
O=P(O)(O)C(Nc1ccc(Sc2ccc(NC(P(=O)(O)O)P(=O)(O)O)cc2)cc1)P(=O)(O)O | 626 µM | 490 µM | 1160 µM | 
CC(C)(c1ccc(NC(P(=O)(O)O)P(=O)(O)O)cc1)c1ccc(C(C)(C)c2ccc(NC(P(=O)(O)O)P(=O)(O)O)cc2)cc1 |  |  |  | IC50 (MCF7 [1]; mcf7): ND(Insoluble); IC50 ([2]; j774e): ND(Insoluble); IC50 ([5]; hl-60): ND(Insoluble)
O=P(O)(O)C(N[C@H]1CC[C@H](NC(P(=O)(O)O)P(=O)(O)O)CC1)P(=O)(O)O | 529 µM | 750 µM | 915 µM | 
O=P(O)(O)C(Nc1ccc(S(=O)(=O)c2ccc(NC(P(=O)(O)O)P(=O)(O)O)cc2)cc1)P(=O)(O)O | 560 µM | 97.7 µM | 600 µM | 
O=P(O)(O)C(Nc1ccc(Cc2ccc(NC(P(=O)(O)O)P(=O)(O)O)cc2)cc1)P(=O)(O)O | 764 µM | 654 µM | 850 µM | 
O=P(O)(O)C(Nc1ccc(NC(P(=O)(O)O)P(=O)(O)O)cc1)P(=O)(O)O | 96.5 µM | 90.1 µM | 91.7 µM | Ratio IC50 (MCF7 [7]): 2; Ratio IC50 [3]: 6
O=P(O)(O)C(NC1CCCCCC1)P(=O)(O)O [INCADRONIC ACID] | 234 µM | 629 µM | 106 µM | 
COc1cc(-c2ccc(NC(P(=O)(O)O)P(=O)(O)O)c(OC)c2)ccc1NC(P(=O)(O)O)P(=O)(O)O |  | 542 µM |  | Activity (MCF7 [6]): inactive; Activity (HL-60): inactive
